Here are results for 33 compounds from ChEMBL document CHEMBL1133390, “Effects of stilbene constituents from rhubarb on nitric oxide production in lipopolysaccharide-activated macrophages” (Bioorg Med Chem Lett, 2000).

A value given as a limit tells only on which side of the number the result lay.

Common to all, as to format: functional
For experiment [1], the species on record is Mus musculus. The experiment is described as follows: Inhibitory activity against nitric oxide production in LPS-activated mouse peritoneal macrophages. The gist of the method: (§1)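 Peritoneal exudate cells from male ddY mice, 5 × 10^5 cells/well, pre-cultured 1 h at 37 °C in RPMI 1640 with 5% FCS. Nonadherent cells washed off; adherent macrophages (>95%) given 10 µg/mL LPS plus test compound (DMSO, final 0.5%) for 20 h. Nitrite in medium measured by Griess reagent. Inhibition calculated relative to LPS-stimulated and unstimulated wells; IC50 determined graphically (N=4).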

The species named for experiment [2] is Mus musculus. The experiment is described as follows: Compound (at 100 uM) was tested for inhibition against nitric oxide production in LPS-activated mouse peritoneal macrophages. The gist of the method: as §1
Experiment [3] is filed under the species Mus musculus. The experiment is described as follows: Compound (at 30 uM) was tested for inhibition against nitric oxide production in LPS-activated mouse peritoneal macrophages.
The species entered for experiment [4] is Mus musculus. The experiment is described as follows: Compound was tested for inhibitory activity against nitric oxide production in LPS-activated mouse peritoneal macrophages (*,showed cytotoxicity at 100 uM).
Experiment [5] is filed under the species Mus musculus. In words: Compound (at 10 uM) was tested for inhibition against nitric oxide production in LPS-activated mouse peritoneal macrophages.
The species entered for experiment [6] is Mus musculus. In words: Compound was tested for inhibitory activity against nitric oxide production in LPS-activated mouse peritoneal macrophages (*,showed cytotoxicity at 30 uM).

Usually IC50 stands for the concentration that gives 50% inhibition. In experiment [1], `O=C(/C=C/c1ccc(O)c(O)c1)OCCc1ccccc1` [CAFFEIC ACID PHENETHYL ESTER] showed an IC50 of 40 µM.
Same read-out and setting: to `COc1ccc(/C=C/c2cc(O)cc(O[C@@H]3O[C@H](COC(=O)c4cc(O)c(O)c(O)c4)[C@@H](O)[C@H](O)[C@H]3O)c2)cc1O` belongs 11 µM.
Broadly, the inhibition is the share of the control response that was lost under treatment. In experiment [2], `COc1ccc(CCc2cc(O)cc(O[C@@H]3O[C@H](CO)[C@@H](O)[C@H](O)[C@H]3O)c2)cc1O` returned an inhibition at 100 µM of 8%. The same compound returned an IC50 in experiment [1] of more than 100 µM.
`COc1ccc(/C=C/c2cc(O)cc(O)c2)cc1` [RESVERATROL 4'-METHYL ETHER] displayed an inhibition at 30 µM in experiment [3] of 13%. In experiment [4], this compound gave an IC50 of more than 30 µM.
Regarding `Cc1cc(O[C@@H]2O[C@H](CO)[C@@H](O)[C@H](O)[C@H]2O)c2c(c1)C(=O)c1cccc(O)c1C2=O` [CHRYSOPHANEIN], the inhibition at 100 µM in experiment [2] turned out to be 20%. In experiment [1], this compound came in with an IC50 of more than 100 µM.
The compound `COC[C@H]1O[C@@H](Oc2cc(/C=C/c3cc(OC)cc(OC)c3)ccc2OC)[C@H](OC)[C@@H](OC)[C@@H]1OC` returned an IC50 in experiment [1] of 27 µM.
In turn, `COc1cc(/C=C/c2cc(O)cc(O[C@@H]3O[C@H](CO)[C@@H](O)[C@H](O)[C@H]3O)c2)ccc1O` had an inhibition at 100 µM in experiment [2] of 5%. The IC50 in experiment [1] was more than 100 µM.
In turn, `COc1ccc(/C=C/c2cc(OC)cc(OC)c2)cc1` [TRISMETHOXYRESVERATROL] showed an IC50 in experiment [1] of 22 µM.
For `Cc1cc(O)c2c(c1)C(=O)c1cccc(O[C@@H]3O[C@H](CO)[C@@H](O)[C@H](O)[C@H]3O)c1C2=O` [PULMATIN], in experiment [2], the inhibition at 100 µM was 31%. Further, the concentration for half-maximal inhibition (IC50) in experiment [1] was more than 100 µM.
In experiment [1], `COc1ccc(/C=C/c2cc(O)cc(O[C@@H]3O[C@H](CO)[C@@H](O)[C@H](O)[C@H]3OC(=O)c3cc(O)c(O)c(O)c3)c2)cc1O` gave an IC50 of 13 µM.
`OC[C@H]1O[C@@H](Oc2cc(CCc3cc(O)cc(O)c3)ccc2O)[C@H](O)[C@@H](O)[C@@H]1O`: 100 µM produced 6% inhibition in experiment [2]. The compound further had an IC50 in experiment [1] of more than 100 µM.
In experiment [1], `Oc1ccc(/C=C/c2cc(O)cc(O)c2)cc1` [RESVERATROL] came in with an IC50 of 68 µM. That is a double-digit micromolar value.
On the same count and under the same terms, to `COc1cc(O[C@@H]2O[C@H](CO)[C@@H](O)[C@H](O)[C@H]2O)c2c(O)c(C(C)=O)c(C)cc2c1` belongs 69 µM; to `O=C(O)c1cc(O)c(O)c(O)c1` [GALLIC ACID], 63 µM.
In experiment [2], `COc1ccc(/C=C/c2cc(O)cc(O[C@@H]3O[C@H](CO)[C@@H](O)[C@H](O)[C@H]3O)c2)cc1O` [RHAPONTIN] gave an inhibition at 100 µM of 25%. This compound also displayed an IC50 in experiment [1] of more than 100 µM.
Regarding `COc1cc(/C=C/c2ccc(OC)c(OC)c2)cc(OC)c1` [(E)-3,4,3',5'-TETRAMETHOXYSTILBENE], the IC50 in experiment [1] is 28 µM.
With `Cc1cc(O)c2c(c1)C(=O)c1cccc(O)c1C2=O` [CHRYSOPHANOL], the inhibition at 100 µM in experiment [2] worked out at 2%. For the same compound, the IC50 in experiment [1] was more than 100 µM.
Take `COc1cc(O)cc(/C=C/c2ccc(OC)c(OC)c2)c1`: half-maximal inhibition in experiment [4] (IC50) was put at 19 µM.
Consider `Oc1ccc(CCc2cc(O)cc(O)c2)cc1` [DIHYDRORESVERATROL], for which the IC50 in experiment [1] was determined as 76 µM.
`C(=C\c1ccccc1)/c1ccccc1` showed an inhibition at 100 µM in experiment [2] of 21%. Also, the IC50 in experiment [1] is more than 100 µM.
Compound `COc1cc(/C=C/c2cc(O)cc(O)c2)ccc1O` had an IC50 in experiment [1] of 63 µM.
Still for that read-out and setting: to `Oc1cc(O)cc(CCc2ccc(O)c(O)c2)c1` belongs 32 µM; to `COC[C@H]1O[C@@H](Oc2cc(/C=C/c3ccc(OC)c(OC)c3)cc(OC)c2)[C@H](OC)[C@@H](OC)[C@@H]1OC`, 5.8 µM.
In the case of `COc1ccc(/C=C/c2cc(O)cc(O)c2)cc1O`, the IC50 in experiment [1] is 48 µM.
For `O=C1c2cccc(O)c2C(=O)c2c(O)cc(CO)cc21` [ALOE-EMODIN], at 10 µM the inhibition in experiment [5] was 38%. For the same compound, in experiment [6], the IC50 was more than 10 µM.
Compound `Cc1cc(O)c2c(c1)C(=O)c1cccc(O[C@@H]3O[C@H](COC(=O)c4cc(O)c(O)c(O)c4)[C@@H](O)[C@H](O)[C@H]3O)c1C2=O` returned an inhibition at 100 µM in experiment [2] of 31%. The compound also had an IC50 in experiment [1] of more than 100 µM.
Taken in the same sequence, the figures for `c1ccc(CCc2ccccc2)cc1` were 26% and more than 100 µM.
`COc1cc(/C=C/c2ccc(OC)c(O)c2)cc(OC)c1` registered a concentration for half-maximal inhibition (IC50) in experiment [4] of 23 µM. This lies in the double-digit micromolar range.
`O=C1c2cccc(O)c2C(=O)c2c(O[C@@H]3O[C@H](CO)[C@@H](O)[C@H](O)[C@H]3O)cc(CO)cc21` yielded an inhibition at 100 µM in experiment [2] of 46%. The IC50 in experiment [1] is more than 100 µM.
For `Oc1cc(O)cc(/C=C/c2ccc(O)c(O)c2)c1` [PICEATANNOL], in experiment [1], it took 23 µM to reach half-maximal inhibition (IC50).
Turning to `COc1ccc(/C=C/c2cc(O)cc(O[C@@H]3O[C@H](CO)[C@@H](O)[C@H](O)[C@H]3O)c2)cc1`, the inhibition at 100 µM in experiment [2] amounted to 13%. In experiment [1], this compound gave an IC50 of more than 100 µM.
The matching figures for `OC[C@H]1O[C@@H](Oc2cc(/C=C/c3cc(O)cc(O)c3)ccc2O)[C@H](O)[C@@H](O)[C@@H]1O`: 10% and more than 100 µM.
Consider `COc1ccc(CCc2cc(O)cc(O)c2)cc1O`, for which the IC50 in experiment [1] was found to be 49 µM.
